Converted amounts (≈) assume the structure as drawn. Where a SMILES comes first, the peptide text is derived from it.
Tests used:
Escherichia coli [1] = assay: Antibacterial activity against Escherichia coli UB1005 measured after 24 hrs; type: functional; conditions: UB1005, 24 h
Procedure, shortened: (§1)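 Broth microdilution adapted from NCCLS. Mid-log bacteria were diluted in MHB to a final (0.5–1) × 10^5 CFU mL−1. Peptides were serially diluted in 0.2% BSA and mixed with an equal volume of cells. After 24 h at 37 °C, MIC was read at A492 as the lowest concentration inhibiting 95% of growth. At least three independent experiments, each with three technical replicates.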

Salmonella typhimurium [2] = assay: Antibacterial activity against Salmonella typhimurium ATCC 14028 measured after 24 hrs; type: functional, Salmonella enterica subsp. enterica serovar Typhimurium; conditions: Salmonella enterica, ATCC 14028, 24 h; procedure, shortened: as §1
[3] = Antibacterial activity against Salmonella pullorum ATCC 7913 measured after 24 hrs; type: functional, Salmonella enterica subsp. enterica serovar Pullorum; conditions: Salmonella enterica, ATCC 7913, 24 h; procedure, shortened: as §1
Escherichia coli [4] = assay: Antibacterial activity against Escherichia coli K88 measured after 24 hrs; type: functional; conditions: K88, 24 h; procedure, shortened: as §1
Salmonella typhimurium [5] = assay: Antibacterial activity against Salmonella typhimurium C7731 measured after 24 hrs; type: functional, Salmonella enterica subsp. enterica serovar Typhimurium; conditions: Salmonella enterica, C7731, 24 h; procedure, shortened: as §1
Staphylococcus aureus [6] = assay: Antibacterial activity against Staphylococcus aureus ATCC 29213 measured after 24 hrs; type: functional; conditions: ATCC 29213, 24 h
Procedure, shortened: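 Broth microdilution modified from NCCLS. Mid-log bacteria at (0.5–1) × 10^5 CFU mL−1 in MHB, mixed with peptides serially diluted in 0.2% BSA. Incubated 24 h at 37 °C, read at A492. MIC taken as lowest concentration giving 95% growth inhibition. At least three independent experiments, each with three technical replicates.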

Candida albicans [7] = assay: Antifungal activity against Candida albicans cgmcc2.2086 measured after 48 hrs by broth microdilution method; type: functional; conditions: cgmcc2.2086, 48 h
Procedure, shortened: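 Modified CLSI M27-A2 microdilution. Yeast colonies were diluted in MOPS-buffered RPMI 1640 to a final (0.5–1) × 10^3 CFU mL−1 and mixed with an equal volume of peptide serially diluted in 0.2% BSA. After 48 h at 28 °C, MIC was read at A492 as the lowest concentration inhibiting 95% of growth. At least three independent experiments, each with three technical replicates.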

[8] = Bactericidal activity against Salmonella pullorum ATCC 7913 incubated for 24 hrs followed by replating on agar plate and measured after overnight incubation; type: functional, Salmonella enterica subsp. enterica serovar Pullorum; conditions: Salmonella enterica, ATCC 7913, 24 h; read-out: MBC>99.9
Procedure, shortened: (§2)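 Mid-log bacteria diluted in MHB to (0.5–1) × 10^5 CFU/mL and mixed 1:1 with peptide serially diluted in 0.2% BSA. After 24 h at 37 °C, 50 μL of each mixture was plated on agar and incubated overnight. MBC taken as the lowest concentration killing >99.9% of cells. At least three independent experiments, each with three technical replicates.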

Escherichia coli [9] = assay: Bactericidal activity against Escherichia coli K88 incubated for 24 hrs followed by replating on agar plate and measured after overnight incubation; type: functional; conditions: K88, 24 h, read-out: MBC>99.9; procedure, shortened: as §2
Escherichia coli [10] = assay: Bactericidal activity against Escherichia coli 078 incubated for 24 hrs followed by replating on agar plate and measured after overnight incubation; type: functional; conditions: Escherichia coli, 078, 24 h; read-out: MBC>99.9
Procedure, shortened: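 After the 24 h, 37 °C MHB microdilution (0.5–1 × 10^5 CFU mL−1 inoculum, peptides diluted in 0.2% BSA), 50 μL from each well was plated on agar and incubated overnight. MBC was taken as the lowest concentration killing >99.9% of cells. Three or more independent experiments, each with triplicate technical replicates.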

Staphylococcus aureus [11] = assay: Bactericidal activity against methicillin-resistant Staphylococcus aureus ATCC 43300 incubated for 24 hrs followed by replating on agar plate and measured after overnight incubation; type: functional; conditions: ATCC 43300, 24 h, read-out: MBC>99.9
Procedure, shortened: (§3)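 After the 24 h, 37 °C MHB microdilution MIC assay, 50 μL from each well was plated on agar and incubated overnight. MBC taken as lowest peptide concentration killing >99.9% of cells. At least three independent experiments, each with three technical replicates.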

Staphylococcus aureus [12] = assay: Bactericidal activity against Staphylococcus aureus ATCC 25923 incubated for 24 hrs followed by replating on agar plate and measured after overnight incubation; type: functional; conditions: ATCC 25923, 24 h, read-out: MBC>99.9; procedure, shortened: as §3
Candida tropicalis = assay: Fungicidal activity against Candida tropicalis cgmcc2.1975 incubated for 48 hrs followed by replating on YM agar plate and measured after 48 hrs; type: functional
Procedure, shortened: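 Yeast diluted in MOPS-buffered RPMI 1640 to (0.5–1) × 10^3 CFU/mL (CLSI M27-A2, modified) and mixed 1:1 with peptide serially diluted in 0.2% BSA. After 48 h at 28 °C, 50 μL per well was plated on YM agar and incubated 48 h at 28 °C. MFC taken as the lowest concentration killing ≥99.9% of cells. Three or more independent experiments, triplicate wells.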

Escherichia coli [13] = assay: Antibacterial activity against Escherichia coli ATCC 25922 measured after 18 to 24 hrs in presence of MgCl2; type: functional
Escherichia coli [14] = assay: Antibacterial activity against Escherichia coli ATCC 25922 measured after 18 to 24 hrs in presence of NH4Cl; type: functional
Staphylococcus aureus [15] = assay: Antibacterial activity against Staphylococcus aureus ATCC 29213 measured after 18 to 24 hrs in presence of MgCl2; type: functional
Staphylococcus aureus [16] = assay: Antibacterial activity against Staphylococcus aureus ATCC 29213 measured after 18 to 24 hrs in presence of NH4Cl; type: functional
Procedure, shortened: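 MIC broth microdilution (MHB, 0.2% BSA peptide diluent, A492, 95% inhibition) run in the presence of physiological salts at final concentrations of 6 μM NH4Cl or 8 μM ZnCl2. Three independent assays, each with three technical replicates.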

Candida albicans [17] = assay: Antifungal activity against Candida albicans cgmcc2.2086 measured after 48 hrs in presence of FeCl by broth microdilution method; type: functional; conditions: cgmcc2.2086, 48 h
Candida albicans [18] = assay: Antifungal activity against Candida albicans cgmcc2.2086 measured after 48 hrs in presence of NH4Cl by broth microdilution method; type: functional; conditions: cgmcc2.2086, 48 h
[19] = Therapeutic index, ratio of MHC10 for hemolytic activity in human RBC to MIC95 against Staphylococcus aureus ATCC 29213; type: toxicity; conditions: human red blood cells (erythrocytes), read-out: TI
Procedure, shortened: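 Therapeutic index = MHC divided by MIC. MHC is the lowest concentration giving >10% lysis of human RBC (1 h, 37 °C, 1-128 µM, A576). MIC is 95% growth inhibition by broth microdilution: bacteria in MHB 24 h at 37 °C; Candida in MOPS-buffered RPMI 1640 at (0.5–1) × 10^3 CFU mL−1, 48 h at 28 °C.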

[20] = Conformational stability in pH 7.4 sodium phosphate buffer assessed as absorption spectra at minimum dichroic band at 35 uM by CD spectra analysis; type: physicochemical; conditions: pH 7.4, 35 µM
Procedure, shortened: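 CD spectra from 190 to 250 nm of peptide at 35 μM in 10 mM PBS, 30 mM SDS micelles or 50% TFE, recorded in a 1.0-mm quartz cell. Ellipticity was converted to mean residue ellipticity. Three independent scans, each averaged over more than 3 runs.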

Compound	MIC95 (Escherichia coli [1]) [µM]	MIC95 (Salmonella typhimurium [2]) [µM]	MIC95 [3] [µM]	MIC95 (Escherichia coli [4]) [µM]	MIC95 (Salmonella typhimurium [5]) [µM]	MIC95 (Staphylococcus aureus [6]) [µM]	MIC95 (Candida albicans [7]) [µM]	MBC [8] [µM]	MBC (Escherichia coli [9]) [µM]	MBC (Escherichia coli [10]) [µM]	MBC (Staphylococcus aureus [12]) [µM]	MIC95 (Escherichia coli [13]) [µM]	MIC95 (Escherichia coli [14]) [µM]	MIC95 (Staphylococcus aureus [15]) [µM]	MIC95 (Staphylococcus aureus [16]) [µM]	MIC95 (Candida albicans [17]) [µM]	MIC95 (Candida albicans [18]) [µM]	selectivity ratio [19]	Wavelength of minimum CD band [20] [nm]	also measured
H-AARIILRRRFR-NH2	16	32	16	16	8	16	128	32	32	32	64	64	8	32	16	> 128	> 128	13.4	200	MBC (Staphylococcus aureus [11]): 64 µM; MFC<=99.9 (Candida tropicalis): 128 µM
H-AARIILRFRFR-NH2	4	4	4	4	4	2	8	8	8	8	4	32	4	2	2	8	4	128	200	MBC (Staphylococcus aureus [11]): 4 µM; MFC<=99.9 (Candida tropicalis): 4 µM
CC[C@H](C)[C@H](NC(=O)[C@H](CCCCN)NC(=O)[C@H](C)NC(=O)[C@H](C)N)C(=O)N[C@H](C(=O)N[C@@H](CC(C)C)C(=O)N[C@@H](CC(N)=O)C(=O)N1CCC[C@H]1C(=O)N[C@@H](CCCCN)C(=O)N[C@@H](Cc1ccccc1)C(=O)N[C@@H](CCCNC(=N)N)C(=O)N[C@@H](CS)C(=O)N[C@@H](CCCCN)C(=O)N[C@@H](C)C(=O)N[C@@H](C)C(=O)N[C@@H](Cc1ccccc1)C(=O)N[C@@H](CS)C(N)=O)[C@@H](C)CC (H-AAKIILNPKFRCKAAFC-NH2)	64 (≈ 121 µg/mL)	64 (≈ 121 µg/mL)	64 (≈ 121 µg/mL)	32 (≈ 60.6 µg/mL)	> 128	> 128	> 128	> 128	64 (≈ 121 µg/mL)		> 128	64	32	> 128	> 128	> 128	> 128	0.3	200	
H-AARIILRNRFR-NH2	16	32	16	32	32	> 128	> 128	32	64	32		128	16	> 128	> 128	> 128	> 128	2	200	
H-AARIILRPRFR-NH2	8	16	16	16	16	> 128	> 128	64	32	16		64	16	> 128	> 128	> 128	> 128	2	200	
H-AARIILRDRFR-NH2	> 128	> 128	> 128	> 128	> 128	> 128	> 128					> 128	> 128	> 128	> 128	> 128	> 128	2	200	
H-AAKIILNPKFR-NH2	> 128	> 128	> 128	> 128	> 128	> 128	> 128					> 128	> 128	> 128	> 128	> 128	> 128	2	200	

Reference: ChEMBL document CHEMBL4350958, “Rational Design of Short Peptide Variants by Using Kunitzin-RE, an Amphibian-Derived Bioactivity Peptide, for Acquired Potent Broad-Spectrum Antimicrobial and Improved Therapeutic Potential of Commensalism Coinfection of Pathogens” (J Med Chem, 2019)
